Screens deposited in PubChem BioAssay by several laboratories.
The list is not random: actives were taken first. Their share in the collection is about 12%.
RAM network inh: inhibitors of the yeast RAM network, primary screen, dse1pr::URA3 reporter, 5-FOA selection. S. cerevisiae dse1pr::URA3 reporter, 5-FOA growth OD615, 2 d; analog-sensitive cbk1-as2 kinase mutant strain. inhibition, % at 50 µM. 1.8% of 190,000 active;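 active means inhibition above a set limit, 3 SD over mean compound inhibition, cut at about 8.4% in these data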;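 further: 0% = DMSO-only wells with no growth and 100% = 10 µM 1-NA-PP1 full growth; inhibition rescues growth on 5-FOA so higher OD means more RAM inhibition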
ABCB1 inh: ABCB1 efflux pump inhibitors, primary screen, cell-based, multiplex, flow cytometry, ABCG2 counter-screen; 0.067% of 190,000 active; inhibition, % at 6.6 µM; CCRF-Adr cells, JC-1 efflux; AID 1326, 2008; in the data active means inhibition above about 40%;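 further: 0% = vehicle and 100% = reference inhibitor; higher value means more JC-1 retained so stronger ABCB1 efflux block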
Target sequence (P08183 whole entry, looked up): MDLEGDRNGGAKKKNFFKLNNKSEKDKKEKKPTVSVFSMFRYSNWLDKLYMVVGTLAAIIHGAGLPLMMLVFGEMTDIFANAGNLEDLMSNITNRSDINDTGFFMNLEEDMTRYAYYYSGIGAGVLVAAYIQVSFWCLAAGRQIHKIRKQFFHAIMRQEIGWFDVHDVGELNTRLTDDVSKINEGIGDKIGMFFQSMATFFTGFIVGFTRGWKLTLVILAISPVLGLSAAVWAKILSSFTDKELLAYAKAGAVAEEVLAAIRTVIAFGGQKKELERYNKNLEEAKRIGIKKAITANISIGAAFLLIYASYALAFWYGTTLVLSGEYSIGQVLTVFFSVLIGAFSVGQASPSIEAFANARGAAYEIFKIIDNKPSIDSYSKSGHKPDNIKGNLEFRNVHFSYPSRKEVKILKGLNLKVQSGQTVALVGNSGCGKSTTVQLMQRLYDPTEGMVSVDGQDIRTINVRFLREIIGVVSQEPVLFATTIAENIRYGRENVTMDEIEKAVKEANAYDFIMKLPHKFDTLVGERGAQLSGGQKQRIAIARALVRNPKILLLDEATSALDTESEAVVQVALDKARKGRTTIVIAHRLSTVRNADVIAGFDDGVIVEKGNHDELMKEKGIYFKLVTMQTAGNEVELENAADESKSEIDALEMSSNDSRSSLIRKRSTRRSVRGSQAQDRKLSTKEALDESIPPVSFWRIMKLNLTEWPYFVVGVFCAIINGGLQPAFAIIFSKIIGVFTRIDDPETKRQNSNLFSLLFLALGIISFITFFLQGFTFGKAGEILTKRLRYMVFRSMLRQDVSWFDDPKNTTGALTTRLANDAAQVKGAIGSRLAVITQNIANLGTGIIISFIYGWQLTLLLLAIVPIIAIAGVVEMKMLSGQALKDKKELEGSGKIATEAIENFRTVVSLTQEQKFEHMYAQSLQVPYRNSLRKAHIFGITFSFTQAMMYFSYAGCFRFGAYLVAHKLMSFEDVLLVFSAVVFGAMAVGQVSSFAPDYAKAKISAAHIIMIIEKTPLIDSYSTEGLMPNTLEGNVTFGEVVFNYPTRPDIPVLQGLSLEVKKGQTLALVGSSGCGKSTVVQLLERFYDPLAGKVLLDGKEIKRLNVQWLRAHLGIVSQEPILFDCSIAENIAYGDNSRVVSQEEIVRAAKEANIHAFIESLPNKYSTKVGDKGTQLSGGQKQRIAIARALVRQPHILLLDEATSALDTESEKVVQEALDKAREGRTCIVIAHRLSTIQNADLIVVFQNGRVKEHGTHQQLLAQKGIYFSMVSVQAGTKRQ
WT yeast gro inh: growth inhibition of WT strain, primary screen, mitochondrial fusion inhibitor project, WT and mutant strains, chemical genetic; inhibition, % at 10 µM; 2.1% of 190,000 active; AID 1362, 2008; mitochondrial fusion phenotypic screen; in the data active means inhibition above about 58%; tested in S. cerevisiae
ABCG2 block: ABCG2 efflux pump inhibitors, primary screen, multiplex with ABCB1, IgMXP3 cells, flow cytometry | JC-1 efflux | inhibition, % at 6.6 µM | 0.1% of 190,000 active | AID 1325, 2008;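 active means inhibition above 80%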;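 further: 0% = DMSO and 100% = nicardipine control wells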
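Times: 10 min at 25 °C | Test system: Two drug-resistant human cell lines, ABCG2 and ABCB1 | Quantity: 3 million cells/mL final, two lines in 1:1 ratio | Signal: Flow cytometry, 530 nm JC-1 signal | Dosing: Compound at 6.6 µM | Controls: Nicardipine and DMSO wells | Reagent: JC-1 as fluorescent efflux pump substrate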
Lmaj promast: Leishmania major promastigote growth inhibition, primary screen; Leishmania major promastigotes, resazurin fluorescence viability; inhibition, % at 10 µM; 9% of 200,000 active; AID 1063, 2008; in the data active means inhibition above about 50%;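 further: promastigotes grown with compound for 44 hours at 28 °C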
The depositor's hits bear a star; . = no result given.

SMILES	RAM network inh	ABCB1 inh	WT yeast gro inh	ABCG2 block	Lmaj promast
CCN(CC)S(=O)(=O)c1cccc(NC(=O)c2ccc(Br)cc2)c1	9.7*	1.2	69.9*	7.2	-0.7
COc1ccc(C(=O)N[C@H](C(=O)NCc2cccs2)C(C)C)cc1	-0.1	3.7	-8.2	7.2	-2.1
COc1cccc(NC(=O)c2ccco2)c1	-0.2	0.2	-6.6	2.4	-3.0
O=C1Cc2cc(CCN3CCN(c4nsc5ccccc45)CC3)c(Cl)cc2N1	.	.	11.9	3.7	.
C=CC[n+]1c(/C=C2\C=Cc3cc(C)ccc3N2CC)ccc2ccccc21	2.0	0.5	78.6	4.8	100.4*
Cc1ccc(Oc2ncc(CN3CC(C)OC(C)C3)s2)cc1 (stereo not given)	0.8	-0.1	40.9	0.0	52.2*
C=CCNC(=O)COc1ccc(Br)cc1Cl	-0.2	-0.3	1.2	28.9	-5.4
O=C(Nc1nc(-c2cccs2)cs1)c1ccc(Cl)cc1	5.0	0.3	67.0*	8.7	8.2
O=[N+]([O-])c1ccc(Sc2nnnn2-c2ccccc2)nc1	0.6	0.3	24.6	3.3	81.9*
CC(Oc1ncnc2ccccc12)C(=O)Nc1cccc(S(=O)(=O)N2CCOCC2)c1 (stereo not given)	0.7	0.1	13.8	-1.1	77.8*
O=C(CNS(=O)(=O)c1ccccc1)OCC(=O)c1ccc(OC(=O)c2ccccc2)cc1	3.6	0.2	-10.5	1.2	-3.0
CCCC(c1nnnn1CC1CCCO1)N1CCN(c2cc(Cl)ccc2C)CC1 (stereo not given)	0.8	1.4	65.3*	2.9	17.9
CCCCCC(=O)NCc1c(C(F)(F)F)nn(C)c1N1CCOCC1	0.3	0.7	-1.5	1.0	-0.2
COCCn1nnnc1C(c1cccs1)N1CCN(c2nc3ccccc3s2)CC1 (stereo not given)	3.4	1.8	9.9	9.4	94.8*
O=C(CCl)Nc1ccc(Oc2cnc3ccccc3n2)cc1	1.5	0.5	9.5	3.6	66.1*
COc1ccc(NS(=O)(=O)c2cccc(NC(=O)NCCCl)c2)cc1	2.4	-0.1	1.0	-0.9	70.9*
COc1ccccc1OCCC(=O)OCC(=O)c1c(N)n(C)c(=O)n(C)c1=O	2.4	0.2	-0.5	2.1	-3.1
O=C1/C(=C/c2cccs2)Sc2ccccc21	3.4	-0.2	13.7	-1.5	-5.5
Cc1cc(Cl)ccc1OC(C)C(=O)Nc1ccc([N+](=O)[O-])cn1 (stereo not given)	5.5	1.0	45.2	17.9	45.9
Cc1ccccc1NC(=S)N(CCc1c(C)[nH]c2ccc(F)cc12)Cc1ccncc1	1.8	1.4	-15.6	5.3	98.4*
CCN(CC)C(=O)N1CCc2ccccc21	1.0	0.2	4.3	-3.2	3.9
CC(Sc1nnc(NC2CCCCC2)s1)C(=O)Nc1ccc2c(c1)C(=O)c1ccccc1C2=O (stereo not given)	3.8	.	20.5	2.2	66.5*
O=C(NCc1ccncc1)C12CC3CC(CC(C3)C1)C2	1.6	0.7	-2.4	1.3	2.8
O=C(CN1CCN(c2ccccn2)CC1)Nc1ccccc1	0.5	1.3	-5.5	4.0	-1.3
CCCCNC(=S)N=Nc1c(O)[nH]c2ccccc12	1.4	0.1	14.5	14.2	20.6
SMILES	RAM network inh	ABCB1 inh	WT yeast gro inh	ABCG2 block	Lmaj promast
CCCCOc1ccc(/C=N/NC(=O)c2csc(C)c2C)cc1	-0.9	-0.3	23.8	-1.1	-11.0
CCN(CC)C(=N)N1c2ccccc2CCC1C (stereo not given)	-0.5	0.8	7.0	1.7	-1.7
CCNC(=S)N(CCc1ccccc1C)Cc1cc2cc(OC)c(OC)cc2[nH]c1=O	3.0	15.8	-14.8	9.5	75.4*
O=C(C(Cc1ccccc1)n1cccc1)N1CCN(c2cccc(Cl)c2)CC1 (stereo not given)	8.7*	-0.1	34.2	-0.1	3.4
CCC(C(=O)O)P(=O)(c1ccc(Cl)cc1)c1ccc(Cl)cc1 (stereo not given)	-1.4	-0.1	1.2	4.7	-6.8
CSc1ccc(CN(C)C(C)C(=O)NCc2ccccc2)cc1 (stereo not given)	0.7	-0.3	20.6	-0.8	2.3
